Calls of active or inactive are those of the source. The rule behind the calls is not given here.
Columns and labels:
Plasmodium falciparum [1] = test: Antiplasmodial activity against chloroquine-resistant Plasmodium falciparum Dd2 infected in human erythrocytes assessed as reduction in microbial growth after 72 hrs by SYBR green I staining based fluorescence assay; assay type: functional, organism-based; settings: Dd2, Erythrocyte
Procedure, shortened: (§1)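 SYBR Green I assay: twofold serial dilutions on P. falciparum cultures at 1% parasitemia, 1% hematocrit, 37 °C, 5% CO₂, 72 h, max 0.1% DMSO. DMSO and CQ as growth and inhibition controls. Plates frozen at −80 °C, thawed, lysed in Tris/saponin/EDTA/Triton buffer with 0.01% SYBR Green I, 1 h dark at room temperature. Fluorescence read at 485 ex/530 em. EC50 by nonlinear dose–response fit.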

Plasmodium falciparum [2] = test: Antiplasmodial activity against chloroquine-sensitive Plasmodium falciparum 3D7 infected in human erythrocytes assessed as reduction in microbial growth after 72 hrs by SYBR green I staining based fluorescence assay; assay type: functional, organism-based; settings: for Activity: Erythrocyte; for EC50: 3D7, Erythrocyte; procedure, shortened: as §1
[3] = Resistant index, ratio of EC50 for antiplasmodial activity against chloroquine-resistant Plasmodium falciparum Dd2 to antiplasmodial activity against chloroquine-sensitive Plasmodium falciparum 3D7; assay type: functional
[4] = Selectivity index, ratio of EC50 for cytotoxicity against human HepG2 cells to antiplasmodial activity against chloroquine-resistant Plasmodium falciparum Dd2; assay type: toxicity, cell-based; settings: read-out: Ratio EC50
HepG2 = test: Cytotoxicity against human HepG2 cells assessed as reduction in cell viability after 48 hrs by MTS assay; assay type: cell-based; settings: HepG2, 48 h
Procedure, shortened: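 HepG2 cells were seeded at 2250 per well and grown 24 h at 37 °C, 5% CO₂. Serial dilutions starting at 25 μM were added for a further 48 h. MTS was then added for 3 h at 37 °C and absorbance read at 490 nm. EC₅₀ came from nonlinear dose–response fits.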

[5] = Stability of compound in mouse liver microsomes assessed as parent compound remaining at 1 uM after 60 mins in presence of NADPH by LC-MS analysis; assay type: ADME, Microsome; settings: 1 h
Procedure, shortened: (§2)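 Mouse liver microsomes (0.5 mg/mL final protein) in 0.1 M phosphate, pH 7.4, with compound at 1 μM, 37 °C with shaking. Aliquots were quenched in cold acetonitrile and centrifuged; LC–MS gave parent peak area at 60 min relative to 0 min.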

[6] = Half life in mouse liver microsomes at 1 uM after 60 mins in presence of NADPH by LC-MS analysis; assay type: ADME, Microsome; settings: 1 h; procedure, shortened: as §2
[7] = Intrinsic clearance in mouse liver microsomes assessed as parent compound at 1 uM after 60 mins in presence of NADPH by LC-MS analysis; assay type: ADME, Microsome; procedure, shortened: as §2

Row | SMILES | EC50 (Plasmodium falciparum [1]) | Ratio EC50 [3] | other results
1 | Fc1cccnc1/C=C/c1cc(NCCCCN2CCOCC2)c2cc(Cl)ccc2n1 | 197 nM |  | Activity (Plasmodium falciparum [2]): Active
2 | Fc1cc(F)c(/C=C/c2cc(NCCCCN3CCOCC3)c3cc(Cl)ccc3n2)cc1F | 197 nM |  | Activity (Plasmodium falciparum [2]): Active
3 | CN(C)CCNc1cc(/C=C/c2cncnc2)nc2ccc(Cl)cc12 | 155 nM | > 1.3 | 
4 | CN1CCN(CCCCNc2cc(/C=C/c3ccncc3)nc3ccc(Cl)cc23)CC1 | 33.4 nM | 0.9 | EC50 (Plasmodium falciparum [2]): 36.1 nM; selectivity ratio [4]: 251; EC50 (HepG2): 8380 nM
5 | CN(C)CCNc1cc(/C=C/c2cccc3ccccc23)nc2ccc(Cl)cc12 | 373 nM | > 1.3 | 
6 | CN(C)CCNc1cc(/C=C/c2ccc(N(C)C)cc2)nc2ccc(Cl)cc12 | 88.3 nM | > 1.3 | 
7 | Fc1ccc(/C=C/c2cc(NCCCCN3CCOCC3)c3cc(Cl)ccc3n2)cc1F | 25.5 nM | 0.9 | Stabilty [5]: 19.9%; t1/2 [6]: 25.8 min; EC50 (Plasmodium falciparum [2]): 27.6 nM; CLH [7]: 53.7 µL/min/mg; selectivity ratio [4]: 241; EC50 (HepG2): 10400 nM
8 | Clc1ccc2nc(/C=C/c3ccncc3)cc(Nc3ccc(N4CCCCC4)cc3)c2c1 | 793 nM |  | EC50 (Plasmodium falciparum [2]): 155 nM
9 | Fc1ccc(/C=C/c2cc(N3CCN(c4ccccn4)CC3)c3cc(Cl)ccc3n2)cc1 | 3300 nM |  | EC50 (Plasmodium falciparum [2]): 155 nM
10 | Fc1ccc(/C=C/c2cc(NCCN3CCOCC3)c3cc(Cl)ccc3n2)cc1 | 24.2 nM | 0.6 | EC50 (Plasmodium falciparum [2]): 41.8 nM; selectivity ratio [4]: 711; EC50 (HepG2): 17200 nM
11 | CN(C)CCNc1cc(/C=C/c2cccc(F)c2)nc2ccc(Cl)cc12 | 5.9 nM | 0.3 | Stabilty [5]: 38.2%; t1/2 [6]: 43.2 min; EC50 (Plasmodium falciparum [2]): 23 nM; CLH [7]: 32.1 µL/min/mg; selectivity ratio [4]: 810; EC50 (HepG2): 4780 nM
12 | Clc1ccc2nc(/C=C/c3ccncc3)cc(N3CCN(c4ccccn4)CC3)c2c1 | 2570 nM |  | EC50 (Plasmodium falciparum [2]): 155 nM
13 | CN1CCN(CCCCNc2cc(/C=C/c3ccc(F)cc3)nc3ccc(Cl)cc23)CC1 | 43 nM |  | 
14 | COc1ccc2nc(/C=C/c3cccc([N+](=O)[O-])c3)cc(NCCN(C)C)c2c1 | 49.5 nM |  | 
15 | CN1CCN(CCNc2cc(/C=C/c3ccncc3)nc3ccc(Cl)cc23)CC1 | 53.3 nM |  | 
16 | CN(C)CCCCNc1cc(/C=C/c2ccccc2)nc2ccc(Cl)cc12 | 68 nM |  | 
17 | Cc1cc(NCCCCN(C)C)c2cc(Cl)ccc2n1 | 1240 nM |  | 
18 | Fc1ccc(/C=C/c2cc(NCCCCN3CCOCC3)c3cc(Cl)ccc3n2)c(F)c1 | 72.6 nM |  | 
19 | Fc1ccc(/C=C/c2cc(N3CCC(N4CCCCC4)CC3)c3cc(Cl)ccc3n2)cc1 | 487 nM |  | EC50 (Plasmodium falciparum [2]): 155 nM
20 | COc1ccc2nc(/C=C/c3ccccc3[N+](=O)[O-])cc(NCCN(C)C)c2c1 | 56.3 nM |  | 
21 | Cc1cc(NCCN(C)C)c2cc(Cl)ccc2n1 | 732 nM |  | 
22 | Clc1ccc2nc(/C=C/c3ccncc3)cc(NCCN3CCCC3)c2c1 | 67.7 nM |  | 
23 | COc1ccc2nc(/C=C/c3cccnc3)cc(NCCN(C)C)c2c1 | 71 nM |  | 
24 | CN(C)CCNc1cc(/C=C/c2nccs2)nc2ccc(Cl)cc12 | 240 nM |  | 
25 | COc1ccc2nc(/C=C/c3ccccn3)cc(NCCN(C)C)c2c1 | 1030 nM |  | 
26 | Clc1ccc2nc(-c3ccncc3)cc(NCCCCN3CCOCC3)c2c1 | 796 nM |  | 
27 | Clc1ccc2nc(/C=C/c3ccncc3)cc(NCCCCN3CCOCC3)c2c1 | 9.9 nM | 0.5 | Stabilty [5]: 5.6%; t1/2 [6]: 14.4 min; EC50 (Plasmodium falciparum [2]): 20.8 nM; CLH [7]: 96.2 µL/min/mg; selectivity ratio [4]: 561; EC50 (HepG2): 5670 nM
28 | N#Cc1ccc(/C=C/c2cc(N3CCOCC3)c3cc(Cl)ccc3n2)cc1 | 1010 nM |  | 

Row | SMILES | EC50 (Plasmodium falciparum [1]) | Ratio EC50 [3] | other results
29 | COc1ccc2nc(/C=C/c3ccco3)cc(NCCN(C)C)c2c1 | 88.7 nM |  | 
30 | COc1ccc2nc(CCc3ccncc3)cc(NCCN(C)C)c2c1 | 709 nM |  | 
31 | Fc1ccc(/C=C/c2cc(NCCN3CCCC3)c3cc(Cl)ccc3n2)cc1 | 92.3 nM |  | 
32 | CN(C)CCNc1cc(/C=C/c2ccccc2F)nc2ccc(Cl)cc12 | 26 nM | 0.5 | EC50 (Plasmodium falciparum [2]): 55.9 nM; selectivity ratio [4]: 186; EC50 (HepG2): 4830 nM
33 | FC(F)(F)c1ccc(/C=C/c2cc(NCCCCN3CCOCC3)c3cc(Cl)ccc3n2)cc1 | 30.7 nM | 0.4 | Stabilty [5]: 52.7%; t1/2 [6]: 64.9 min; EC50 (Plasmodium falciparum [2]): 73.8 nM; CLH [7]: 21.4 µL/min/mg; selectivity ratio [4]: 332; EC50 (HepG2): 10200 nM
34 | Clc1ccc2nc(/C=C/c3ccncc3)cc(N3CCCC3)c2c1 | 1180 nM |  | 
35 | Fc1ccc(/C=C/c2cc(NCCCCN3CCOCC3)c3cc(Cl)ccc3n2)cc1 | 2.4 nM | 0.3 | Stabilty [5]: 15.4%; t1/2 [6]: 22.2 min; EC50 (Plasmodium falciparum [2]): 6.9 nM; CLH [7]: 62.4 µL/min/mg; selectivity ratio [4]: 1480; EC50 (HepG2): 3550 nM
36 | COc1ccc2nc(/C=C/c3cc(NCCN(C)C)c4cc(Cl)ccc4n3)ccc2c1 | 281 nM | > 1.3 | 
37 | CN(C)CCNc1cc(/C=C/c2ccc(F)cc2)nc2ccc(F)cc12 | 30.9 nM |  | 
38 | CN(C)CCNc1cc(/C=C/C2CCCCC2)nc2ccc(Cl)cc12 | 394 nM | > 1.3 | 
39 | COc1ccc2nc(/C=C/c3ccccc3)cc(NCCN(C)C)c2c1 | 41.2 nM | > 1.3 | Activity (Plasmodium falciparum [2]): Active
40 | Fc1ccc(/C=C/C=C/c2cc(NCCCCN3CCOCC3)c3cc(Cl)ccc3n2)cc1 | 96.5 nM |  | 
41 | CN(C)CCNc1cc(/C=C/c2ccccn2)nc2ccc(Cl)cc12 | 67.5 nM |  | 
42 | Fc1ccc(/C=C/c2cc(Nc3ccc(N4CCCCC4)cc3)c3cc(Cl)ccc3n2)cc1 | 667 nM |  | EC50 (Plasmodium falciparum [2]): 155 nM
43 | CN(C)CCNc1cc(/C=C/c2ccccc2)nc2ccc(Cl)cc12 | 22.4 nM |  | 
44 | CN(C)CCNc1cc(/C=C/c2cc3ccccc3[nH]2)nc2ccc(Cl)cc12 | 95.9 nM | > 1.3 | 
45 | COc1ccc2nc(/C=C/c3ccncc3)cc(NCCN(C)C)c2c1 | 38.8 nM |  | 
46 | COc1ccc2nc(/C=C/c3ccc(OC)c(OC)c3)cc(NCCN(C)C)c2c1 | 187 nM | > 1.3 | Activity (Plasmodium falciparum [2]): Active
47 | CN(C)CCNc1cc(/C=C/c2ccco2)nc2ccc(F)cc12 | 82.6 nM |  | 
48 | COc1ccc2nc(/C=C/c3ccc(F)cc3)cc(NCCN(C)C)c2c1 | 32.9 nM |  | 
49 | Fc1ccc(/C=C/c2cc(N3CCOCC3)c3cc(Cl)ccc3n2)cc1 | 6750 nM |  | 
50 | CN(C)CCNc1cc(/C=C/c2ccncc2)nc2ccc(F)cc12 | 36.1 nM |  | 
51 | CN(C)CCNc1cc(/C=C/c2ccc([N+](=O)[O-])cc2)nc2ccccc12 | 47.9 nM |  | 
52 | Fc1cc(F)c(F)c(/C=C/c2cc(NCCCCN3CCOCC3)c3cc(Cl)ccc3n2)c1 | 588 nM |  | Activity (Plasmodium falciparum [2]): Active
53 | COc1ccc2nc(/C=C/c3cc(OC)c(OC)c(OC)c3)cc(NCCN(C)C)c2c1 | 74.2 nM | > 1.3 | Activity (Plasmodium falciparum [2]): Active
54 | Clc1ccc2nc(/C=C/c3ccccc3)cc(NCCN3CCCC3)c2c1 | 107 nM |  | 
55 | Fc1ccc(/C=C/c2cc(NCCCCN3CCOCC3)c3cc(Cl)ccc3n2)cn1 | 54.6 nM |  | Activity (Plasmodium falciparum [2]): Active
